1 molecule from ChEMBL document CHEMBL1140690, “5-((4-Aminopiperidin-1-yl)methyl)pyrrolotriazine dual inhibitors of EGFR and HER2 protein tyrosine kinases” (Bioorg Med Chem Lett, 2007) can be followed below.

The target of data set [1] is CDK2/Cyclin E1 (Homo sapiens, UniProt P24941). As to the kind of experiment: Inhibition of CDK2. The procedure, abridged: (§1)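 Selectivity-panel kinase assays against each named kinase. IC50 reported as the mean of at least three determinations.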
In data set [2] the test system is HT-29. As to the kind of experiment: Antiproliferative activity against human HT29 cells. Format: functional, cell-based. The method, boiled down: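 HT29 (colon carcinoma) and A2780 (ovarian carcinoma) lines, stated not to rely on EGFR or HER2 signalling, serve as counter-screen lines; proliferation IC50 reported.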
Data set [3] is described as follows: Inhibition of PKA. The arrangement: species or system Homo sapiens. The procedure, abridged: (§2)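 Kinase panel IC50s, each reported as the mean of at least three determinations.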
The target of data set [4] is Epidermal growth factor receptor (Homo sapiens, UniProt P00533). As to the kind of experiment: Inhibition of human recombinant EGFR expressed in insect Sf9 cells.
Epidermal growth factor receptor, sequence (P00533 whole entry): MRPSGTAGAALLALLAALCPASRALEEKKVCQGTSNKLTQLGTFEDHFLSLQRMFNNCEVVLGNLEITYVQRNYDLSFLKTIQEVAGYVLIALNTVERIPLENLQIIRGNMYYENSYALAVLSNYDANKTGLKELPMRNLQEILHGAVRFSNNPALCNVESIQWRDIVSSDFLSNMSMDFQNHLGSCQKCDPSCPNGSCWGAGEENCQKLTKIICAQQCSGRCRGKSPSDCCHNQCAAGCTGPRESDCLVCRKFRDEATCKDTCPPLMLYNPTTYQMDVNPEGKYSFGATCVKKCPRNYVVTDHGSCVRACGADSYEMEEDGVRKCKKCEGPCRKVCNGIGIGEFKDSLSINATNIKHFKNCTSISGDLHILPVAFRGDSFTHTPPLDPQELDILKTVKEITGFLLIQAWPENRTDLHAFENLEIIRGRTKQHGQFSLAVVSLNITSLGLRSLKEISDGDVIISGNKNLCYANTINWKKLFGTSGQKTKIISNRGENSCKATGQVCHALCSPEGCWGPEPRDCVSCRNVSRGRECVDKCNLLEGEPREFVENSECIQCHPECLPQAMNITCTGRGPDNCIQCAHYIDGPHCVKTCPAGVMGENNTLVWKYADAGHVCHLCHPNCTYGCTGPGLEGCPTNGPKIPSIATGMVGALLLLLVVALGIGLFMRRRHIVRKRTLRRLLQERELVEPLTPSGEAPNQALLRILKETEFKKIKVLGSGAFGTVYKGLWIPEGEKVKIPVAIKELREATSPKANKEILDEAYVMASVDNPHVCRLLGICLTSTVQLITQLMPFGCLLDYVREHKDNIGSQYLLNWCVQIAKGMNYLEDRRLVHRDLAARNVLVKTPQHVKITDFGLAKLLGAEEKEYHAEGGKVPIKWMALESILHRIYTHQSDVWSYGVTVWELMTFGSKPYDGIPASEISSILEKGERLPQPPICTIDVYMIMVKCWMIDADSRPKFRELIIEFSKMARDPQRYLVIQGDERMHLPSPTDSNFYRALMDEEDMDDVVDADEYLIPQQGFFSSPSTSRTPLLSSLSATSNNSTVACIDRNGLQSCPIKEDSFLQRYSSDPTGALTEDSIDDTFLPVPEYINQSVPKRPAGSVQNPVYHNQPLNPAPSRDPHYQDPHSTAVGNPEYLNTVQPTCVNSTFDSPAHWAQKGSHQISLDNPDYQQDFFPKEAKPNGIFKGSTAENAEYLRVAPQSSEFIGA
The nature of data set [5]: Antitumor activity against human GEO cells xenografted in athymic mouse at 120 mg/kg, sc QD after 10 days.
Data set [6] relates to HT29. The experiment in a line: Antiproliferative activity against human HT29 cells.
The target in data set [7] is MAP kinase p38 (Homo sapiens, UniProt O15264+Q15759+Q16539+P53778). The experiment in a line: Inhibition of p38. The format is protein assay. The method, boiled down:
as §1

Data set [8] relates to NCI-N87. As to the kind of experiment: Antiproliferative activity against human N87 cells.
The nature of data set [9]: Drug level in BALB/c mouse plasma at 50 mg/kg, po after 4 hrs. The format is ADME, organism-based. Also on record: dose 50 mg/kg, route oral. The method, boiled down: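 Single oral 50 mg/kg dose in Tween 80/PEG400/water (10/40/50, v/v/v) to three male Balb/C mice; plasma concentration at 4 h averaged, AUC0–4h also derived.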
Data set [10] has as its target Tyrosine-protein kinase Lck (Homo sapiens, UniProt P06239). As to the kind of experiment: Inhibition of LCK.
Data set [11] has as its system NCI-N87. The experiment in a line: Antitumor activity against human N87 cells xenografted in athymic mouse at 180 mg/kg, po QD after 21 days. The note with it: 504 h.
Data set [12] deals with Hepatocyte growth factor receptor (Homo sapiens, UniProt P08581). As to the kind of experiment: Inhibition of Met. The method, boiled down:
as §1

For data set [13], the target named is Vascular endothelial growth factor receptor 2 (Homo sapiens, UniProt P35968). As to the kind of experiment: Inhibition of VEGFR2. The method, boiled down:
as §1

For data set [14], the system named is Liver. The experiment in a line: Metabolic stability in mouse liver microsomes at 3 uM after 10 mins in presence of NADPH. Format: ADME, Microsome. The procedure, abridged:
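Mouse liver microsomes with NADPH; compound at 3 µM, incubated 10 min; metabolic rate expressed as nmol/min/mg protein.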

A short description of data set [15]: Antitumor activity against human GEO cells xenografted in athymic mouse at 240 mg/kg, […] after 10 days. Particulars: sc, 240 h. Format: functional. The method, boiled down:
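Established subcutaneous GEO human colon carcinoma xenografts in athymic mice. Compound given orally once daily for 10 days (QD × 10) in Tween 80–PEG400–water (10/40/50).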

The nature of data set [16]: AUC (0 to 4 hrs) in BALB/c mouse at 50 mg/kg, po after 4 hrs. Format: ADME, organism-based. Also on record: time < 4 hr, dose 50 mg/kg, route oral. Particulars: plasma.
The target in data set [17] is Receptor tyrosine-protein kinase erbB-2 (Homo sapiens, UniProt P04626). As to the kind of experiment: Inhibition of human recombinant HER2 expressed in insect Sf9 cells.
Receptor tyrosine-protein kinase erbB-2, sequence (P04626 whole entry): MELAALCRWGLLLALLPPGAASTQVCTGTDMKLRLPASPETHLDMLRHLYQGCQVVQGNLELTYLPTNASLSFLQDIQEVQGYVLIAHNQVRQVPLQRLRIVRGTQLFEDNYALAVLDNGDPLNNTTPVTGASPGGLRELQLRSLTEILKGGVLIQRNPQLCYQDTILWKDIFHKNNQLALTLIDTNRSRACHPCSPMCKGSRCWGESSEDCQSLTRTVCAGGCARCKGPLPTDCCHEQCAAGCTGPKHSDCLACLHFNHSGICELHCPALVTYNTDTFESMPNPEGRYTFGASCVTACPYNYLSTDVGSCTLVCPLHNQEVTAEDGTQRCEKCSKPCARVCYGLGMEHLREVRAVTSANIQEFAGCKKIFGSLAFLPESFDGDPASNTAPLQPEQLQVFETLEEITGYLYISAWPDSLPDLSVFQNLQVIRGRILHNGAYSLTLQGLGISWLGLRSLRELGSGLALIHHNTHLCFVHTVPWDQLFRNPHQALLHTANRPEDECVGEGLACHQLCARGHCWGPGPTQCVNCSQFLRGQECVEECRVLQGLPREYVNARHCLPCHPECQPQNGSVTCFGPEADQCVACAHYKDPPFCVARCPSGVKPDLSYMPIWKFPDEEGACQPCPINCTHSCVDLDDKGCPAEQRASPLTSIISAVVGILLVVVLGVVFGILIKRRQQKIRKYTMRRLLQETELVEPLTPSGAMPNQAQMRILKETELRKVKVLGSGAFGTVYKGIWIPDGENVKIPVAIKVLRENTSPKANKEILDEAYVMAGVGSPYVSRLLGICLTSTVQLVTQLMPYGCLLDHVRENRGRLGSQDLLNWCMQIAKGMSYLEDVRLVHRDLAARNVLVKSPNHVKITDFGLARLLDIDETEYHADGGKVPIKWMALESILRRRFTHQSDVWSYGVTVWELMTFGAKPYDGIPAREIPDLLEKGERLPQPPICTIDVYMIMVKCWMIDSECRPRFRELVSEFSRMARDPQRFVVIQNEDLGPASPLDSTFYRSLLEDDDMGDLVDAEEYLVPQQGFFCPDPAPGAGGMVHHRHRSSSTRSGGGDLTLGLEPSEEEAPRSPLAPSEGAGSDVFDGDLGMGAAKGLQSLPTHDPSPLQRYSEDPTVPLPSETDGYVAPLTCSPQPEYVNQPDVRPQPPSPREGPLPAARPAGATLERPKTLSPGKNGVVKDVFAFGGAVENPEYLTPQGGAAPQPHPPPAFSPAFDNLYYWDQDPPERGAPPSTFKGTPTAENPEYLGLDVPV
The target of data set [18] is Protein kinase C (PKC). The experiment in a line: Inhibition of PKC. Also on record: species or system Homo sapiens. The method, boiled down: as §2

Molecules are shown by their SMILES.

Tyrosine-protein kinase Lck, sequence (P06239 whole entry): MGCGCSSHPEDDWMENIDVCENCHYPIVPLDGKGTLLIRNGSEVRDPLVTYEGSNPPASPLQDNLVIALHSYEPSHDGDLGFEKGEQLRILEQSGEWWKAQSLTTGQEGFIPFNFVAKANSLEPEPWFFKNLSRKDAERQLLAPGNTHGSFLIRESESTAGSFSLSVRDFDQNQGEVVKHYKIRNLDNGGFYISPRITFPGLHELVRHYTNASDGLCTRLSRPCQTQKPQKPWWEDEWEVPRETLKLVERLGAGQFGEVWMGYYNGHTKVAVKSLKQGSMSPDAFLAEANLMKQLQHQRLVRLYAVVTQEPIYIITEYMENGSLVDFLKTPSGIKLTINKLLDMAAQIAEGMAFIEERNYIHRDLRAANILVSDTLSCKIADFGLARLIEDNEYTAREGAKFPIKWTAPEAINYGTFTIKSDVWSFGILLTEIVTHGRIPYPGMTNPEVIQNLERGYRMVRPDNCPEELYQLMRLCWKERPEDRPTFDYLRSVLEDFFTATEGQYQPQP
Hepatocyte growth factor receptor, sequence (P08581 whole entry): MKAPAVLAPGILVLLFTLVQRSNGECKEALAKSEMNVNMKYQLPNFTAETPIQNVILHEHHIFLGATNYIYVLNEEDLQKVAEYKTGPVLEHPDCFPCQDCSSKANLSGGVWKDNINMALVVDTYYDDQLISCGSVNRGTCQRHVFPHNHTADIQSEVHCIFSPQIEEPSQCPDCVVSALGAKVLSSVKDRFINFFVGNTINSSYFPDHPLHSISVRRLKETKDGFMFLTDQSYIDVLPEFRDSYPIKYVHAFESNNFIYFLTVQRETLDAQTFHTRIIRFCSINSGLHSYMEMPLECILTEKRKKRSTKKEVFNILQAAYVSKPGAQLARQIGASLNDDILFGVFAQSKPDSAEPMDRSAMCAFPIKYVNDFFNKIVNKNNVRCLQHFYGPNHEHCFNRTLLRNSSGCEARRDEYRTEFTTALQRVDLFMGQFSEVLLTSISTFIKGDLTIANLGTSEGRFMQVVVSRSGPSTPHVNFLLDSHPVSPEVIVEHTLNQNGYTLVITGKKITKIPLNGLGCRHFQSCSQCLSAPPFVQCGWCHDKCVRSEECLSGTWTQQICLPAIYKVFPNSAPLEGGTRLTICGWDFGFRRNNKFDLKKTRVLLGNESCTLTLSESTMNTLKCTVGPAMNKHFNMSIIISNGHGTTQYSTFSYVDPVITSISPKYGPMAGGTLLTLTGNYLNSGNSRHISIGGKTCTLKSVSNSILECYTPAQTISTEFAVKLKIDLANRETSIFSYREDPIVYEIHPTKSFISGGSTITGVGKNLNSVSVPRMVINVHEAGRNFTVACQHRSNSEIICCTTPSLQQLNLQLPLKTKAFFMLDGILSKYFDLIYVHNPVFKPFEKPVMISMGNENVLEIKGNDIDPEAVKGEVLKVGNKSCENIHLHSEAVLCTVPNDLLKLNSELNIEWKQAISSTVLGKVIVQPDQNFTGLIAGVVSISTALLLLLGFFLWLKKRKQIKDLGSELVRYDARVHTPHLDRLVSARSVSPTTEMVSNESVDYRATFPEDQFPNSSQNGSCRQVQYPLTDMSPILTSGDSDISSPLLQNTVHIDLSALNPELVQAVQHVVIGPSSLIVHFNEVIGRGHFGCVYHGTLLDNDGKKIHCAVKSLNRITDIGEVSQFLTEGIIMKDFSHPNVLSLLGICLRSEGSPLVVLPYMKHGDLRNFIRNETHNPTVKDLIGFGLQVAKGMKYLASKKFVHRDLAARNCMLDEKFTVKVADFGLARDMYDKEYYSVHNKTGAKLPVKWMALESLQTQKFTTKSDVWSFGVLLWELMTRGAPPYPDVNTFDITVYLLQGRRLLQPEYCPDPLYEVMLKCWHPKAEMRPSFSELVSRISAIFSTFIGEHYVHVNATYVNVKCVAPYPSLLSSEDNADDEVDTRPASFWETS

Turning to `NC1CCN(Cc2ccn3ncnc(Nc4ccc5c(cnn5Cc5cccc(F)c5)c4)c23)CC1`, the IC50 in data set [1] is 1900 nM; in data set [2], 4300 nM; in data set [3] it was > 50000 nM; in [4], 35 nM; in data set [6], 4300 nM; in data set [7], > 50000 nM. For the same molecule, the concentration for half-maximal inhibition (IC50) in [8] was found to be 35 nM; in data set [10], 710 nM; in [12] it was 3900 nM; in [13] it was 480 nM; in [17], 23 nM; in data set [18], 2200 nM. Moreover, the MED in [5] was 120 mg/kg. This molecule came in with a concentration at 4 h in [9] of 2700 nM. The inhibition in vivo at 180 mg/kg in data set [11] is 133%. Besides, the minimal effective dose at 180 mg/kg in data set [11] (read-out: MED) worked out at 60 mg/kg. The metabolic rate in data set [14] worked out at 0.05 nmol/min/mg. For the same molecule, the inhibition in vivo at 240 mg/kg in data set [15] was found to be 85%. In addition, the AUC(0-t) at 4 h in data set [16] is 14 µM·h.
